Measured values as given in ChEMBL document CHEMBL1126907, “Possible contribution of a glutathione conjugate to the long-duration action of beta-funaltrexamine” (J Med Chem, 1993).

Legend:
Mus musculus [1] = test: Equivalent antagonist potencies of compound was measured after 24 hr of sc administration; antagonist dose; type: functional
Mu-type opioid receptor [2] = molecular target: Mu-type opioid receptor (Cavia porcellus, UniProt P97266); test: Inhibitory concentration against mu-opioid receptor in guinea pig ileum; type: tissue-based
In short: (§1)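 Electrically stimulated guinea pig ileum longitudinal muscle or mouse vas deferens. Agonist IC50 for inhibition of the stimulated response was determined as described previously.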

Mu-type opioid receptor [3] = molecular target: Mu-type opioid receptor (Mus musculus, UniProt P42866); test: Inhibitory concentration against mu-opioid receptor in mouse vas deferens; in short: as §1
[4] = (§2) Ratio of effective dose of morphine at 24 hr after antagonism treatment by icv administration in mouse (4.8 nmol) divided by its control ED50; type: functional
In short: (§3)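 Mice got antagonist icv at 4.8 nmol/mouse. At set times afterwards, morphine was given sc, and radiant heat tail-flick antinociception was measured 30 min later. The morphine ED50 was divided by the control ED50. Results are given with 95% confidence limits from three or four animals.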

[5] = (§4) Ratio of effective dose of morphine at 24 hr after antagonism treatment by sc administration in mouse divided by its control; type: functional
In short: (§5)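 Mice got antagonist sc at 5 mg/kg. At 30 min or 24 h, sc morphine was given 30 min before radiant heat tail-flick testing. The morphine ED50 was divided by the control ED50, with 95% confidence limits from three or four animals.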

[6] = (§6) Ratio of effective dose of morphine at 2 hr after antagonist treatment by icv administration in mouse (4.8 nmol) divided by its control; type: functional; in short: as §3
[7] = (§7) Ratio of effective dose of morphine at 30 min after antagonism treatment by sc administration in mouse divided by its control; type: functional; in short: as §5
Mus musculus [8] = test: Equivalent antagonist potencies of compound was measured after 24 hr of icv administration; antagonist dose; type: functional
[9] = Inhibitory concentration of ethylketazocine determined after treating with conjugate for 60 min of guinea pig ileum then divided by control IC50 in same preparation; type: functional
In short: (§8)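 Electrically stimulated guinea pig ileum was incubated with conjugate (1 × 10^-6 M) for 60 min, then washed ≥40 times with buffer. The agonist IC50 (ethylketazocine or morphine) was then divided by the control IC50 in the same preparation. Assays were run in triplicate, with se reported.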

[10] = Inhibitory concentration of morphine determined after treating with conjugate for 60 min of guinea pig ileum then divided by control IC50 in same preparation; type: functional; in short: as §8
[11] = Ratio of effective dose of morphine at 48 hr after antagonism treatment by icv administration in mouse (4.8 nmol) divided by its control ED50; type: functional; in short: as §3
[12] = Ratio of Equivalent antagonist potencies after 24 hr of icv administration/Equivalent antagonist potencies after 24 hr of sc administration was determined; type: functional
[13] = Ratio of effective dose of morphine at 72 hr after antagonism treatment by icv administration in mouse (4.8 nmol) divided by its control ED50; type: functional; in short: as §3
Mus musculus [14] = test: Equivalent antagonist potencies of compound was measured after 24 hr of icv administration; type: functional
Mus musculus [15] = test: Equivalent antagonist potencies of compound was measured after 24 hr of sc administration; type: functional
[16] = Ratio of effective dose of morphine at 72 hr after antagonism treatment by icv administration (4.8 nmol) divided by its control ED50; type: functional
In short: (§9)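 Mice, radiant heat tail-flick. Antagonist given icv at 4.8 nmol/mouse. At the stated interval afterwards, morphine was given sc and the test read 30 min later. Morphine ED50 after treatment was divided by control ED50. 95% confidence limits come from three or four animals.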

[17] = Ratio of effective dose of morphine at 24 hr after antagonism treatment by icv administration (4.8 nmol) divided by its control ED50; type: functional; in short: as §9
[18] = Ratio of effective dose of morphine at 24 hr after antagonism treatment by sc administration divided by its control; type: functional
In short: (§10)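 Mice, radiant heat tail-flick. Antagonist given sc at 5 mg/kg. At the stated interval, sc morphine was given 30 min before testing. Post-treatment morphine ED50 was divided by control ED50. 95% confidence limits come from three or four animals.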

[19] = Ratio of effective dose of morphine at 2 hr after antagonist treatment by icv administration (4.8 nmol) divided by its control; type: functional; in short: as §9
[20] = Ratio of effective dose of morphine at 30 min after antagonism treatment by sc administration divided by its control; type: functional; in short: as §10
Mus musculus [21] = test: as §2; type: functional; in short: as §3
Mus musculus [22] = test: as §4; type: functional; in short: as §5
Mus musculus [23] = test: as §6; type: functional; in short: as §3
Mus musculus [24] = test: as §7; type: functional; in short: as §5
Mus musculus [25] = test: Equivalent antagonist potencies of compound was measured after 24 hr of sc administration in mice; antagonist dose; type: functional
Mus musculus [26] = test: Equivalent antagonist potencies of compound was measured after 24 hr of icv administration in mice; antagonist dose; type: functional
[27] = Ratio of effective dose of morphine at 24 hr after antagonism treatment by icv administration in mice (4.8 nmol) divided by its control ED50; type: functional; in short: as §3
[28] = Ratio of effective dose of morphine at 24 hr after antagonism treatment by sc administration in mice divided by its control); type: functional; in short: as §5
[29] = Ratio of effective dose of morphine at 2 hr after antagonist treatment by icv administration in mice (4.8 nmol) divided by its control; type: functional; in short: as §3
[30] = Ratio of effective dose of morphine at 30 min after antagonism treatment by sc administration in mice divided by its control; type: functional; in short: as §5
[31] = Ratio of Equivalent antagonist potencies after 24 hr of icv administration/Equivalent antagonist potencies after 24 hr of sc administration in mice was determined; type: functional

Chain of Mu-type opioid receptor (Cavia porcellus, UniProt P97266) (P97266 whole entry): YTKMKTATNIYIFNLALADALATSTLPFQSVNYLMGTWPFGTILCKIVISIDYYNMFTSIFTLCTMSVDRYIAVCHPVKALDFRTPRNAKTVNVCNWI
Chain of Mu-type opioid receptor (Mus musculus, UniProt P42866) (P42866 whole entry): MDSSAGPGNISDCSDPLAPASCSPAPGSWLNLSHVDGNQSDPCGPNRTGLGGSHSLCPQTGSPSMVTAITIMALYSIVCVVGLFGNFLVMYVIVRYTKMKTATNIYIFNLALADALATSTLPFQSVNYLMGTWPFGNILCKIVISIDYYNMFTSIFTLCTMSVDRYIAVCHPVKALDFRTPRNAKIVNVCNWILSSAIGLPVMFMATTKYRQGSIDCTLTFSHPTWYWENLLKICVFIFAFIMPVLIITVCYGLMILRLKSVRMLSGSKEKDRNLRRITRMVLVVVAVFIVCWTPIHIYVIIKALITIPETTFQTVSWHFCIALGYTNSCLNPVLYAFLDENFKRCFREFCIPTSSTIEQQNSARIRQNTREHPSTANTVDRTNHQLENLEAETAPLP

COC(=O)CC(SCC(N)C(=O)O)C(=O)N[C@@H]1CC[C@@]2(O)[C@H]3Cc4ccc(O)c5c4[C@@]2(CCN3CC2CC2)[C@H]1O5 (stereo not given in full)
Inhibition (Mus musculus [1]): 5 µM/kg | IC50 (Mu-type opioid receptor [2]): 22 nM | IC50 (Mu-type opioid receptor [3]): 140 nM | Ratio [4]: 42.2 | Ratio [5]: 1.3 | Ratio [6]: 4.8 | Ratio [7]: 1.4 | Inhibition (Mus musculus [8]): 0.004 µM/kg | Ratio [9]: 1 | Ratio [10]: 1.7 | Ratio [11]: 2.8 | Ratio [12]: 1250 | Ratio [13]: 1.3

COC(=O)/C=C/C(=O)N[C@@H]1CC[C@@]2(O)[C@H]3Cc4ccc(O)c5c4[C@@]2(CCN3CC2CC2)[C@H]1O5
Inhibition (Mus musculus [14]): 0.034 µM/kg | Inhibition (Mus musculus [15]): 2.5 µM/kg | IC50 (Mu-type opioid receptor [2]): 4.8 nM | IC50 (Mu-type opioid receptor [3]): 82 nM | Ratio [9]: 1.1 | Ratio [10]: 19.5 | Ratio [16]: 2.4 | Ratio [12]: 74 | Ratio [17]: 6.6 | Ratio [18]: 3.9 | Ratio [19]: 9.7 | Ratio [20]: 3.9

NC(CSCC(=O)N[C@@H]1CC[C@@]2(O)[C@H]3Cc4ccc(O)c5c4[C@@]2(CCN3CC2CC2)[C@H]1O5)C(=O)O (stereo not given in full)
Ratio (Mus musculus [21]): 0.57 | Ratio (Mus musculus [22]): 1.3 | Ratio (Mus musculus [23]): 3 | Ratio (Mus musculus [24]): 3

COC(=O)CC(SCC(NC(=O)CCC(N)C(=O)O)C(=O)NCC(=O)O)C(=O)N[C@@H]1CC[C@@]2(O)[C@H]3Cc4ccc(O)c5c4[C@@]2(CCN3CC2CC2)[C@H]1O5 (stereo not given in full)
Inhibition (Mus musculus [25]): 3 µM/kg | IC50 (Mu-type opioid receptor [2]): 41 nM | IC50 (Mu-type opioid receptor [3]): 280 nM | Inhibition (Mus musculus [26]): 0.036 µM/kg | Ratio [9]: 0.3 | Ratio [10]: 1.2 | Ratio [27]: 6.3 | Ratio [28]: 2.6 | Ratio [29]: 3.1 | Ratio [30]: 3.8 | Ratio [31]: 83
